From ChEMBL document CHEMBL4513216, “Probing the Open Global Health Chemical Diversity Library for Multistage-Active Starting Points for Next-Generation Antimalarials” (ACS Infect Dis, 2020) come the findings set out here.

A short description of this series: Toxicity liver stage against HepG2, at 10uM. It counts as cell-based. Also noted: test concentration 10 uM, cell line HepG2-A16-CD81EGFP. The settings on record: human, HepG2-A16-CD81EGFP cells; read-out: INHIBITION
In outline:
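Uninfected HepG2-A16-CD81EGFP cells, 3 × 10^3 per well, 1536-well, plated on prespotted compound at 10 μM final, parasite-free screening media added to match infected plates; puromycin 10 μM positive, DMSO 0.5% negative; run in parallel with 48 h PbLuc assay at 37 °C, 5% CO2; viability by CellTiter-Glo luminescence, normalized to controls.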

On to `CCN1C[C@H]2CCN(Cc3ccncc3)C(=O)[C@@H]2C1`, for which the cytotoxicity at 10 µM was 5.53%.

As to `COc1ccccc1-c1cc(C(=O)Nc2nc[nH]n2)[nH]n1`, the cytotoxicity at 10 µM was -2.2%.

Take `COc1cccc(CN(C)C(=O)CCC(=O)c2ccccc2)c1OC`: the cytotoxicity at 10 µM was -3.62%.

As for `Cc1nn(C)c(C)c1CCC(=O)Nc1cccn(C)c1=O`, the cytotoxicity at 10 µM is -1.96%.

As to `Cn1nc(COCC2CC2)c2c1CCN(Cc1ccco1)C2`, the cytotoxicity at 10 µM is -1.77%.

On to `O=S1(=O)NC(c2ccnc(N3CCOCC3)n2)=Nc2ccccc21`, for which the cytotoxicity at 10 µM is 10.8%.

Regarding `CN(C)S(=O)(=O)NCc1cccnc1Oc1ccccc1`, the cytotoxicity at 10 µM worked out at 1.6%.

For the molecule `Cc1ccc2oc(SCC(N)=O)nc2n1`, the cytotoxicity at 10 µM is 9.65%.

With `CCOCc1ncn2c1CN(C(=O)Nc1ccc(CC)cc1)CC2`, the cytotoxicity at 10 µM amounted to 5.96%.

Regarding `CC1c2ncc(Cn3cncn3)n2CCN1C(=O)[C@H]1CCCO1` (stereo partly specified), the cytotoxicity at 10 µM is -4.12%.

As to `Nc1nc(Sc2cccs2)cc(N2CC[C@H](CO)[C@H](O)C2)n1`, the cytotoxicity at 10 µM was determined as 2.68%.

Take `O=C1CC2(CCCCC2)CC(=O)N1CC(O)COCc1ccc(Cl)cc1` (stereo unspecified): the cytotoxicity at 10 µM is -1.04%.

For `CCN1CCC(CC(=O)N2CCCCC2CCn2cccn2)CC1` (stereo unspecified), the cytotoxicity at 10 µM was -5.02%.

Consider `Cn1ccnc1CN1CCC2(CC1)COC2`, for which the cytotoxicity at 10 µM turned out to be 6.81%.

As for `Cn1cc(N2CC3(CCN(CC4CC4)C3)CC2=O)cn1` (stereo unspecified), the cytotoxicity at 10 µM came to 1.84%.

In the case of `Cc1ccc(C(=O)NCCCn2cccn2)c(=O)[nH]1`, the cytotoxicity at 10 µM came out at 3.54%.

As to `CCSC1=Nc2c(cnn2-c2ccc(Cl)cc2)C2=NCCCN12`, the cytotoxicity at 10 µM worked out at 8.49%.

For the molecule `CCn1cc(CN2CCN(C(=O)c3cc(Br)cs3)CC2)c(C)n1`, the cytotoxicity at 10 µM stood at 4.95%.

For `CC(C)CN1CCS(=O)(=O)[C@@H]2CCN(S(=O)(=O)N(C)C)CC[C@@H]21`, the cytotoxicity at 10 µM came out at 7.25%.

`O=C(c1ccoc1)N1CCn2nc(CN3CCSCC3)cc2C1`: the cytotoxicity at 10 µM was -57.8%.

In the case of `Cc1ccc(Nc2nccc(C3CN(CC(N)=O)C3)n2)nc1`, the cytotoxicity at 10 µM was -1.91%.

For `Cc1n[nH]c(C)c1CN1CC[C@@H]2[C@@H](CCC(=O)N2CCc2c[nH]cn2)C1`, the cytotoxicity at 10 µM is -3%.

Take `Cc1ccsc1C(=O)NCc1ccnc(N2CCN(C)CC2)c1`: the cytotoxicity at 10 µM is -8.6%.

For the molecule `COc1nccnc1N1CCC2(CC1)C(=O)N(C)c1ccccc12`, the cytotoxicity at 10 µM was -4.89%.

`COCCN(C)c1ccc(NCc2cscn2)nc1`: the cytotoxicity at 10 µM is 0.513%.

For `Cn1nc(C(=O)N2CCCCC2c2nc3cc(F)ccc3[nH]2)ccc1=O` (stereo unspecified), the cytotoxicity at 10 µM was -18.2%.

As for `Cc1nc(CN2C[C@@H]3CN(C(=O)c4ccoc4C)C[C@@H]3C2)cs1`, the cytotoxicity at 10 µM was -144%.

Take `Cc1cccnc1NC(=O)C1CCCN(c2cccc(C(F)(F)F)n2)C1` (stereo unspecified): the cytotoxicity at 10 µM was 4.95%.

Consider `C=Cc1cccc(CN2C[C@@H]3CC[C@H]2CN(Cc2c(C)noc2C)C3)c1`, for which the cytotoxicity at 10 µM was -6.58%.

As for `O=C(c1ccncc1)N1CCCn2nnc(COCCO)c2C1`, the cytotoxicity at 10 µM was 10.5%.

For the molecule `O=c1c2sccc2ncn1CC(O)CN1CCOCC1` (stereo unspecified), the cytotoxicity at 10 µM was 7.27%.

Regarding `COCCN1CC[C@H]2CN(Cc3ccc(C)s3)C[C@@H]2C1=O`, the cytotoxicity at 10 µM was -3.72%.

In the case of `CC(C)CCN1Cc2c(C(=O)O)ncn2-c2ccccc2S1(=O)=O`, the cytotoxicity at 10 µM turned out to be 6.72%.

With `O=C(CO)N1CCN(S(=O)(=O)CCCF)CC1`, the cytotoxicity at 10 µM is -0.655%.

On to `Cc1cc(CN2CCOC(Cn3nc(C)cc3C)C2)on1` (stereo unspecified), for which the cytotoxicity at 10 µM is -5.81%.

Take `CN(Cc1ccccc1)C1(C(=O)NCC(N)=O)Cc2ccccc2C1`: the cytotoxicity at 10 µM amounted to 2.45%.

For the molecule `CCC[C@@H]1CN(C(=O)c2conc2-c2ccccc2)C[C@H]1N(C)C`, the cytotoxicity at 10 µM was determined as 2.29%.

As to `CCn1nc(C)c2nc(C(C)C)nc(NCC(C)C)c21`, the cytotoxicity at 10 µM was found to be 15.5%.

Turning to `N#Cc1ccccc1CN1CCC(c2nccn2CC(N)=O)CC1`, the cytotoxicity at 10 µM is -8.61%.

`CCN1CCc2c(CNC(=O)c3nccn3C)cncc2C1`: the cytotoxicity at 10 µM was -109%.

`c1csc(C(CNCc2cccc3c2OCO3)N2CCOCC2)c1` (stereo unspecified): the cytotoxicity at 10 µM is -44.4%.

Regarding `Clc1ccccc1Cn1cc(CNC2CCc3ncnn3C2)cn1` (stereo unspecified), the cytotoxicity at 10 µM was found to be 1.91%.

`Cc1nc(C2CCCN(C(=O)COCc3ccccc3)C2)no1` (stereo unspecified): the cytotoxicity at 10 µM was -2%.

With `Cn1nc(C2CCCN2)c2c(C(=O)NCC(F)(F)F)cc(C3CC3)nc21` (stereo unspecified), the cytotoxicity at 10 µM came to 13.1%.

Consider `c1ccc(CN2CCC(CNc3ncnc4c3CCNCC4)CC2)cc1`, for which the cytotoxicity at 10 µM was -4.84%.

As to `CSCC(=O)N1CCCN(Cc2cscn2)CC1`, the cytotoxicity at 10 µM is -5.28%.

With `CNC(=O)c1nc(CN2CCOC(Cc3ccc(F)cc3)C2)no1` (stereo unspecified), the cytotoxicity at 10 µM was -2.28%.

For the molecule `CCO[C@H]1COC[C@@H]1NC(=O)CCc1nc(-c2ccccc2)no1`, the cytotoxicity at 10 µM was found to be 15.8%.

`CN(C)CC(=O)N1CCC2(CC1)COC(COc1ccccn1)C2` (stereo unspecified): the cytotoxicity at 10 µM is -3.14%.

For `COCCN1CCCC(c2ccnc3c(C(N)=O)cnn23)C1` (stereo unspecified), the cytotoxicity at 10 µM came out at 2.05%.

Turning to `Cc1ccc(C(C)NC(=O)N2CCNC(=O)CC2)cc1F` (stereo unspecified), the cytotoxicity at 10 µM is 18.9%.

As for `CS(=O)(=O)NCC1CCCCN1C(=O)c1ccsc1` (stereo unspecified), the cytotoxicity at 10 µM came out at 0.555%.

On to `Cc1cc(S(=O)(=O)N(C)CC(N)=O)ccc1Br`, for which the cytotoxicity at 10 µM came to 15%.

Regarding `COc1ccc(C)cc1C(=O)NC1(C#N)CCOCC1`, the cytotoxicity at 10 µM stood at 1.98%.

Consider `Cc1nccc(N2CCCC(c3nnc(Cn4ccnc4C)n3C)C2)n1` (stereo unspecified), for which the cytotoxicity at 10 µM is -2.04%.

For the molecule `CN(Cc1ccco1)[C@@H]1CN(C(=O)C2CCOCC2)C[C@@H]2CCCO[C@@H]21`, the cytotoxicity at 10 µM was determined as 3.48%.

Consider `Cc1ccc(C2(C(=O)NCCCn3cccn3)CCOCC2)cc1`, for which the cytotoxicity at 10 µM was 9.73%.

Turning to `Cc1cc2c(cc1C)C(NCc1nnc3n1CCCCC3)CCCO2` (stereo unspecified), the cytotoxicity at 10 µM amounted to 0.873%.

As for `CC(NC(=O)C1=NN(C)C(=O)CC1)c1ccccc1Cl` (stereo unspecified), the cytotoxicity at 10 µM was 0.665%.

`CN(Cc1cccnc1)[C@@H]1CN(C(=O)NC2CC2)[C@@H]2CCCO[C@H]12`: the cytotoxicity at 10 µM was found to be 2.75%.

Take `O=C(c1ccc(-c2cccc3c2CCNC3)o1)N1CCCC1`: the cytotoxicity at 10 µM was 3.34%.

`Cn1cc(CNC2CCc3ncnn3C2)c(-c2cccnc2)n1` (stereo unspecified): the cytotoxicity at 10 µM was -5.92%.

In the case of `CNC(=O)[C@@H]1CC[C@@H]2[C@@H](CCN2C(=O)N(C)C)O1`, the cytotoxicity at 10 µM was determined as 13.2%.

Regarding `CC(C)c1ccc(OCCC(=O)N2CCC(C(=O)N(C)C)CC2)cc1`, the cytotoxicity at 10 µM was -17.5%.

As for `C[C@@H]1C[C@H]2CN(C(=O)c3cccc4c3OCCO4)C[C@H]2O1`, the cytotoxicity at 10 µM was -0.726%.

Consider `Cc1cnc(N2CCN(C)CC2)nc1-c1ccnn1C`, for which the cytotoxicity at 10 µM is 6.3%.

Consider `CCc1ccc(CNC(=O)N2CCN(Cc3cc(C)on3)CC2)s1`, for which the cytotoxicity at 10 µM was -7.03%.

For `Cc1nc(C(=O)N2CCN(S(C)(=O)=O)CC2)c(-c2ccccc2Cl)s1`, the cytotoxicity at 10 µM amounted to 4.37%.

For the molecule `Cc1csc(CCNc2ccc(C#N)cc2F)n1`, the cytotoxicity at 10 µM was found to be 2.17%.

For the molecule `CCc1n[nH]c(=O)c(C(=O)N2CCSCC2)c1CC`, the cytotoxicity at 10 µM was found to be 19.5%.

`COc1ccc(-n2nc(C)c(C(C)=O)c2C)cc1CO`: the cytotoxicity at 10 µM is 11.2%.
